pIC50: −log10 of the molar value. ≈ marks a conversion by molar mass, not a printed value. Calls of active or inactive are those of the source. The rule behind the calls is not given here.
Experiments:
J774 = assay: Selectivity index, ratio of IC50 for COX-1 to IC50 for COX-2 in mouse J774 cells; type: cell-based
In short: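 J774 macrophages stimulated 24 h with E. coli LPS (10 µg/mL) to induce COX-2, with or without compound (0.01–10 µM); supernatant PGE2 by RIA. Triplicate wells, three experiments, percent inhibition versus control, IC50 by sigmoidal fit; selectivity as COX-1/COX-2 IC50 ratio.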

[1] = molecular target: T1, Prostaglandin G/H synthase 1 (Mus musculus, UniProt P22437); assay: Inhibition of COX-1 in mouse J774 cells using arachidonic acid as substrate assessed as inhibition of prostaglandin E2 production preincubated for 15 mins followed by substrate addition measured after 30 mins by RIA; type: cell-based
T1 sequence (P22437 whole entry): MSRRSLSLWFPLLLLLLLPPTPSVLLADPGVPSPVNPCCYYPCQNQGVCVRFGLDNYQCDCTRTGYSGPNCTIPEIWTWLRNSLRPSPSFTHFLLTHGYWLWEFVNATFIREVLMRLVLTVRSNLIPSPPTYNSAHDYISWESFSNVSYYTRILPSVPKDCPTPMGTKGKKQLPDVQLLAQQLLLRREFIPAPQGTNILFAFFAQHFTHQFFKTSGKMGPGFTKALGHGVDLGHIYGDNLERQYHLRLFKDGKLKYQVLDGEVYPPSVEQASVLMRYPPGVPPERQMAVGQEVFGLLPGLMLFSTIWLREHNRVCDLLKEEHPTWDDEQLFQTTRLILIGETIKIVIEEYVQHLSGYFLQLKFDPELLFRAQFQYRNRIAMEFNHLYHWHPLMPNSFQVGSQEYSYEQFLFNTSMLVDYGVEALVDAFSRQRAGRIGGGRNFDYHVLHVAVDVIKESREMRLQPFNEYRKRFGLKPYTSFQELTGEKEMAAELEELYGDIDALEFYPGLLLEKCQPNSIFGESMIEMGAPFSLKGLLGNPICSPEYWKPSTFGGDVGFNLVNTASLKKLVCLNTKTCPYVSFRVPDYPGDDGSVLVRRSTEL
In short: (§1)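 J774 murine macrophages pretreated 15 min with compound (10 µM; lower concentrations 0.01–1 µM where needed), then incubated 30 min at 37 °C with 15 µM arachidonic acid; supernatant PGE2 measured by RIA. Triplicate wells, mean of three experiments of percent inhibition versus control; IC50 by sigmoidal fit.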

[2] = molecular target: T2, Prostaglandin G/H synthase 2 (Mus musculus) (UniProt Q05769); assay: Inhibition of LPS-induced COX-2 in mouse J774 cells using arachidonic acid as substrate assessed as inhibition of prostaglandin E2 production at 10 uM preincubated for 15 mins followed by substrate addition measured after 30 mins by RIA; type: cell-based
T2 sequence (whole entry): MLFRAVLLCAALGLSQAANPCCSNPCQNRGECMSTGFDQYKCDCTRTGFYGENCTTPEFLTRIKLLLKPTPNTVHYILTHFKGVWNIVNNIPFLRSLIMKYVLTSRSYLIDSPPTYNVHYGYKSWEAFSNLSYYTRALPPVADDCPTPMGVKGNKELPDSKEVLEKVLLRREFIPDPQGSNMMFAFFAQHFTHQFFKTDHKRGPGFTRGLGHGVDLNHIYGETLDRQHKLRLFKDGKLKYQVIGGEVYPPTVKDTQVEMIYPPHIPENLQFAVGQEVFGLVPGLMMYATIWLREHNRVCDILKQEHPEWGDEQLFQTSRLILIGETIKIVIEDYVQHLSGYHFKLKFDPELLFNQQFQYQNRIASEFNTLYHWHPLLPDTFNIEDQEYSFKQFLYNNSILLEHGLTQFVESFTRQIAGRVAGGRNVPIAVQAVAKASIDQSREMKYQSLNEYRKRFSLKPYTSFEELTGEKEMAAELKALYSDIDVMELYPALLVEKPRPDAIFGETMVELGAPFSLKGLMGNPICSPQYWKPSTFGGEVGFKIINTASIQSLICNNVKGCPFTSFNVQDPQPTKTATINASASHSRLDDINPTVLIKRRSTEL

[3] = molecular target: T3, Prostaglandin G/H synthase 1 (Mus musculus) (UniProt P22437); assay: Inhibition of COX-1 in mouse J774 cells using arachidonic acid as substrate assessed as inhibition of prostaglandin E2 production at 10 uM preincubated for 15 mins followed by substrate addition measured after 30 mins by RIA; type: cell-based; in short: as §1
T3 sequence (whole entry): T1 sequence (P22437 whole entry)

[4] = Metabolic stability in Sprague-Dawley rat plasma assessed as compound remaining after 120 mins by LC-MS/MS analysis; type: ADME, cell-free; conditions: read-out: Stability
In short: (§2)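 Compound (12 µL of 1 mM DMSO solution into 588 µL medium) incubated in PBS pH 7.4, pepsin-free SGF pH 1.5, or EDTA rat plasma. Aliquots taken at 0, 30, 60, 120 min and quenched with ice-cold acetonitrile containing internal standard; parent remaining as percent.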

[5] = Metabolic stability in Sprague-Dawley rat plasma assessed as compound remaining after 60 mins by LC-MS/MS analysis; type: ADME, cell-free; conditions: read-out: Stability; in short: as §2
[6] = Metabolic stability in Sprague-Dawley rat plasma assessed as compound remaining after 30 mins by LC-MS/MS analysis; type: ADME, cell-free; conditions: read-out: Stability; in short: as §2
[7] = Stability of the compound in simulated gastric fluid assessed as compound remaining at pH 1.5 after 120 mins by LC-MS/MS analysis; type: physicochemical; conditions: read-out: Stability
In short: (§3)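 1 mM DMSO stock added to 0.01 M PBS (pH 7.4) or 0.05 M simulated gastric fluid without pepsin (pH 1.5 with HCl); incubated in hybridisation oven; aliquots at 0, 30, 60, 120 min quenched with ice-cold acetonitrile containing internal standard; parent remaining (%) measured.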

[8] = Stability of the compound in simulated gastric fluid assessed as compound remaining at pH 1.5 after 60 mins by LC-MS/MS analysis; type: physicochemical; conditions: read-out: Stability; in short: as §3
Mus musculus [9] = assay: Analgesic activity in po dosed Swiss albino mouse assessed as reduction of acetic acid-induced writhing measured every 10 mins after 5 mins of administration; type: functional, organism-based
In short: (§4)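 Male Swiss albino mice (23–25 g), compound given orally in CMC vehicle; writhing induced by 0.6% acetic acid (10 mL/kg) ip. Stretching movements counted for 10 min, starting 5 min after administration; percent reduction versus CMC-treated animals.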

Thoracic aorta [10] = assay: Ex vivo vasorelaxant activity in Wistar rat endothelium thoracic aortic ring assessed as reduction of KCl-induced contraction at 0.001 uM to 10 uM relative to control; type: functional
In short: (§5)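 Endothelium-denuded thoracic aortic rings from male Wistar rats (250–350 g) in oxygenated Tyrode-type buffer at 37 °C, isometric tension recording. Rings precontracted with 30 mM KCl, then 3-fold increasing compound concentrations (1 nM–10 µM) added, also with 1 µM ODQ preincubated. Emax as % of KCl tone; pIC50; mean ± SE of 6–10 experiments.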

Thoracic aorta [11] = assay: Ex vivo vasorelaxant activity in Wistar rat endothelium thoracic aortic ring assessed as reduction of KCl-induced contraction in presence of guanylate cyclase inhibitor ODQ; type: functional; in short: as §5
Mus musculus [12] = assay: Analgesic activity in Swiss albino mouse assessed as reduction of acetic acid-induced writhing at 40 mg/kg, po measured every 10 mins after 5 mins of administration relative to control; type: functional; set-up: scale not given: the % may be the effect or the level left; in short: as §4
[13] = molecular target: T4, Prostaglandin G/H synthase 2 (Mus musculus, UniProt Q05769); assay: Inhibition of LPS-induced COX-2 in mouse J774 cells using arachidonic acid as substrate assessed as inhibition of prostaglandin E2 production preincubated for 15 mins followed by substrate addition measured after 30 mins by RIA; type: cell-based
T4 sequence (Q05769 whole entry): T2 sequence (whole entry)

Mus musculus [14] = assay: Analgesic activity in Swiss albino mouse assessed as reduction of acetic acid-induced writhing at 10 mg/kg, po measured every 10 mins after 5 mins of administration relative to control; type: functional; set-up: scale not given: the % may be the effect or the level left; in short: as §4
Mus musculus [15] = assay: Analgesic activity in Swiss albino mouse assessed as reduction of acetic acid-induced writhing at 20 mg/kg, po measured every 10 mins after 5 mins of administration relative to control; type: functional; set-up: scale not given: the % may be the effect or the level left; in short: as §4
[16] = Stability of the compound in phosphate buffer saline assessed as compound remaining at pH 7.4 after 30 mins by LC-MS/MS analysis; type: physicochemical; conditions: read-out: Stability; in short: as §3
[17] = Stability of the compound in phosphate buffer saline assessed as compound remaining at pH 7.4 after 120 mins by LC-MS/MS analysis; type: physicochemical; conditions: read-out: Stability; in short: as §2
[18] = Stability of the compound in simulated gastric fluid assessed as compound remaining at pH 1.5 after 30 mins by LC-MS/MS analysis; type: physicochemical; conditions: read-out: Stability; in short: as §3
[19] = Stability of the compound in phosphate buffer saline assessed as compound remaining at pH 7.4 after 60 mins by LC-MS/MS analysis; type: physicochemical; conditions: read-out: Stability; in short: as §3
[20] = Solubility of the compound in phosphate buffer saline at pH 7.4 after 90 mins by HPLC analysis; type: physicochemical
In short: (§6)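 DMSO stock (20 mM) diluted 2 µL into 198 µL PBS 0.01 M pH 7.4 or pepsin-free SGF 0.05 M pH 1.5, duplicate wells, shaken 90 min at 300 rpm. Filtrates analysed by HPLC with photodiode-array detection against seven-point standards (1–200 µM).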

[21] = Solubility of the compound in simulated gastric fluid at pH 1.5 after 90 mins by HPLC analysis; type: ADME; in short: as §6

SMILES	Ratio IC50 (J774)	pIC50 [1]	inhibition [2]	inhibition [3]	remaining at 2 h [4]	remaining at 1 h [5]	remaining at 0.5 h [6]	remaining at 2 h [7]	remaining at 1 h [8]	Activity (Mus musculus [9])	Emax (Thoracic aorta [10])	Activity (Thoracic aorta [11])	Activity (Mus musculus [12])	pIC50 [13]	Activity (Mus musculus [14])	Activity (Mus musculus [15])	remaining at 0.5 h [16]	remaining at 2 h [17]	remaining at 0.5 h [18]	remaining at 1 h [19]	also measured
Cc1c(CC(=O)NC(CCO)C(=O)O)cc(-c2ccc(S(C)(=O)=O)cc2)n1-c1cccc(F)c1 (racemic)	> 10	< 5.00	79%	16%	–	–	–	–	–	–	–	–	–	–	–	–	–	–	–	–	–
Cc1c(CC(=O)NC(CO[N+](=O)[O-])C(=O)O)cc(-c2ccc(S(C)(=O)=O)cc2)n1-c1cccc(F)c1 (racemic)	> 71	< 5.00	100%	0%	28.6%	57.1%	71.4%	87.5%	93.8%	Dose-dependent effect	18%	inactive	50%	6.85	12%	47%	75%	37.5%	100%	50%	–
Cc1c(C(N)C(=O)OCCO[N+](=O)[O-])cc(-c2ccc(S(C)(=O)=O)cc2)n1-c1ccc(F)cc1 (stereo unspecified)	–	–	–	–	0%	0%	0%	100%	100%	–	–	–	–	–	–	–	75%	75%	100%	75%	solubility at 1.5 h [20]: 80 µM (≈ 39.3 µg/mL); solubility at 1.5 h [21]: > 200 µM
Cc1c(CC(=O)NC(CCO[N+](=O)[O-])C(=O)O)cc(-c2ccc(S(C)(=O)=O)cc2)n1-c1cccc(F)c1 (racemic)	> 6	< 5.00	43%	27%	–	–	–	–	–	Dose-dependent effect	25%	inactive	23%	–	–	10%	–	–	–	–	–
Cc1c(CC(=O)NCCO[N+](=O)[O-])cc(-c2ccc(S(C)(=O)=O)cc2)n1-c1cccc(F)c1	> 33	< 5.00	95%	0%	–	–	–	–	–	Dose-dependent effect	49%	inactive	55%	6.52	18%	37%	–	–	–	–	solubility at 1.5 h [20]: > 200 µM; solubility at 1.5 h [21]: 150 µM (≈ 71.3 µg/mL)
Cc1c(CC(=O)NCCCO)cc(-c2ccc(S(C)(=O)=O)cc2)n1-c1ccc(F)cc1	> 147	< 5.00	100%	21%	–	–	–	–	–	–	–	–	–	–	–	–	–	–	–	–	–
